Compound activity deposited in PubChem by Broad Institute.
Rows were chosen to be rich in hits. Some 2.2% of all compounds tested hit in one or more screens of this group.
Env fusion inh: HIV envelope-mediated fusion inhibition | 1.1% of 360,000 active | AID 651610 | HeLa-JRFL Env/CEM21 cell fusion, luciferase | inhibition, % at 12.3 µM;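 active means mean replicate inhibition score of at least 50 and every replicate individually at or above 50; inconclusive means only one of the two criteria met; inactive means mean below 50 and not all replicates reaching 50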;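 further: 0% = plate neutral controls and 100% = maraviroc near 300 nM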
FN deposit inh: fibronectin deposition inhibition. AH1F fibroblasts, Alexa488-fibronectin deposition fluorescence, overnight. inhibition, % at 12.6 µM. 0.086% of 350,000 active. AID 743247;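 active means mean inhibition across replicates of 30% or more, regardless of how many single replicates reach that level; inconclusive means mean under 30% yet at least half of replicates reach 30%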;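 further: positive control wells lacked labelled fibronectin entirely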
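Assay system: AH1F fibroblast monolayer, labelled fibronectin deposition. Amount: 10000 cells per well. Also added: labelled fibronectin 24 nM. Compound: single-point pinned compound. Incubation: cell attachment 1 h, compound and FN exposure overnight. Detection: fluorescence after three HBSS washes, excitation 485 nm, emission 525 nm. Read-out: inhibition of fibronectin deposition signal.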
PDI turbidity: blocks human protein disulfide isomerase activity; P07237; PDI insulin aggregation turbidity, A650, 90 min; inhibition, % at 10 µM; 0.052% of 350,000 active;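 active means mean inhibition across replicates of 30% or more, whatever share of single replicates reach that level; inconclusive means mean inhibition below 30% while every single replicate reaches 30%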
ERp5 block: ERp5 (human) disulfide isomerase inhibition. ERp5 insulin aggregation, absorbance 650 nm, 90 min. AID 651711. 0.05% of 350,000 active. inhibition, % at 9.99 µM. Q15084;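 active means mean replicate inhibition above about 25%, with every replicate also reaching it, limit read from the data, passing the limit was not always enough; inconclusive means only one of those two criteria met; inactive means neither criterion met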
Target sequence (Q15084 whole entry, looked up): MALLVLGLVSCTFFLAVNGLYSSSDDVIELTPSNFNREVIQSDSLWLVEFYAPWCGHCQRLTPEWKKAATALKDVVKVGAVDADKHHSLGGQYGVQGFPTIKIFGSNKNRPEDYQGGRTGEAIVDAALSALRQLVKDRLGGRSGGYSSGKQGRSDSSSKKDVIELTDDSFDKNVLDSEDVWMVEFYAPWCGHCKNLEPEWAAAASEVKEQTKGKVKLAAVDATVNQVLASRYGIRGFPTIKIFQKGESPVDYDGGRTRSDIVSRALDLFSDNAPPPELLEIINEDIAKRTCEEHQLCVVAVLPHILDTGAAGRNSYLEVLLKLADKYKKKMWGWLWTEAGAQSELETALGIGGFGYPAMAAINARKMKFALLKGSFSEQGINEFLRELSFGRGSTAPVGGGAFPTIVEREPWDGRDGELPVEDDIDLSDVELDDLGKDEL
Ecoli rRNA inh: inhibits bacterial ribosomal RNA function over humanized ribosomes; E. coli WT GFP vs humanized-ribosome RFP mutants, fluorescence, 24 h; hits give low values; DMSO median 0, no signal -100; GFP signal change (wild-type ribosome), % (concentration not given with the values); 1.6% of 350,000 active; AID 720706;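 active means significant combined selectivity score with lowered wild-type GFP, culture density cut under 30%, mutant RFP and density less affected; inactive means any of these conditions unmet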
PvdQ acylase: blocks Pseudomonas aeruginosa PvdQ acylase activity; purified PvdQ acylase, fluorescence plate reader; 0.063% of 340,000 active; inhibition, % at 10 µM; AID 488965; in the data active means inhibition above about 30%, passing the limit was not always enough; inconclusive means no clear call, values can overlap the other calls;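 further: 0% = vehicle neutral wells and 100% = reference inhibitor wells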
An asterisk follows results filed as active; ? = inconclusive; nt = no result shown; [ ] = another dose, or the depositor's remark.

SMILES	Env fusion inh	FN deposit inh	PDI turbidity	ERp5 block	Ecoli rRNA inh	PvdQ acylase
COc1ccccc1S(=O)(=O)n1cc(Cc2ccccc2)c(N)n1	79*	nt	-2	nt	nt	4
COc1ccccc1-c1nn2c(-c3ccco3)nnc2s1	nt	nt	5	-10	-22*	-10
Cc1ccccc1OCc1n(CC(=O)OC2CC(C)CCC2C(C)C)c2ccccc2[n+]1C (configuration not stated)	71*	19	-38	-5	-61	-8
Cc1cccc(C)c1Nc1ncnc2ccccc12	-8	6	-3	4	-34*	-16
Nc1c(S(=O)(=O)c2ccccc2)cnc2c(-c3ccc(F)cc3)cnn12	68*	-6	-10	nt	nt	13
COc1cccc(S(=O)(=O)N(C)C[C@@H]2Oc3cc(C#CCN(C)C)ccc3S(=O)(=O)N([C@H](C)CO)C[C@H]2C)c1	20[16.7 µM]	nt	nt	-3	-4	nt
CC1(C(=O)NS(=O)(=O)c2cccc(Cl)c2)CCN1C(=O)C1(c2ccc(Cl)cc2)CC1 (configuration not stated)	-4	5	-3	3	-5	nt
COC(=O)C(=Nc1ccccc1)/C(C(=O)C(=O)N(C)c1ccccc1)=C(\O)c1ccccc1	-6	-7	-4	-5	-25*	-7
CC(=O)N(C)C[C@@H]1Oc2ncc(C#Cc3ccccn3)cc2C(=O)N([C@@H](C)CO)C[C@H]1C	-6[16.7 µM]	nt	nt	-1	10	nt
N=c1oc2ccccc2cc1C(=O)NC1CCCCCC1	-80	nt	-14	-3	1	-4
C[C@H]1CN([C@@H](C)CO)C(=O)Cc2cc(NC(=O)c3ccncc3)ccc2O[C@H]1CN(C)S(=O)(=O)c1cn(C)cn1	-9[16.7 µM]	nt	nt	74*	3	nt
CCC[C@@H]1C[C@@]1(CCC)[C@@H](NP(=O)(c1ccccc1)c1ccccc1)c1ccc(C(=O)OC)cc1	96*	5	nt	-4	8	nt
CCN1CCN(CCC(=O)Nc2ccc(Br)c(C)c2)CC1	2	-5	-3	2	15	-19
CCc1ccc(NC(=O)COC(=O)CCCC2=NS(=O)(=O)c3ccccc3N2)cc1	12	-10	6	0	-17*	1
COc1cc(/C=C(\C#N)C(=O)N2CCOCC2)ccc1OCc1ccccc1	-2	5	9	13	-5	-11
O=C(N/N=C/c1cc(Cl)cc(Cl)c1O)c1ccncc1	6	-1	13	2	-19*	24
O=C(Nc1ccc(Cl)cc1)N1C[C@@H]2[C@H](c3ccccc31)[C@@H](CO)N2C(=O)c1ccccn1	nt	nt	nt	nt	-25*	nt
C[C@H](CO)N1C[C@H](C)[C@@H](CN(C)C(=O)C2CCC2)Oc2ncc(-c3cccc(F)c3)cc2C1=O	3[16.7 µM]	-4	nt	-5	0	nt
C[C@H](CO)N1C[C@H](C)[C@H](CN(C)S(=O)(=O)c2cccs2)Oc2ccc(NS(=O)(=O)c3ccc(F)cc3)cc2CC1=O	11[16.7 µM]	nt	nt	10	2	nt
CCCCCCCCCCOC(=O)C[N+](C)(C)C/C=C(/C)Cl	11	-17	16	2	6	-10
CCCN(C)C[C@H]1OCCCC[C@H](C)Oc2ccc(NC(=O)CCC(F)(F)F)cc2C(=O)N([C@H](C)CO)C[C@H]1C	14[16.7 µM]	nt	nt	2	3	nt
O=C(NCc1ccccc1)c1csc(-c2cccnc2)n1	28	8	-8	4	-37*	-2
Cc1ccc(N(C)S(=O)(=O)c2cccc(C(=O)Nc3ccc(N4CCOCC4)cc3)c2)cc1	nt	-5	-3	4	-14	5
CCOC(=O)CCCCCC(=O)Nc1ccc2c(c1)C(=O)N([C@@H](C)CO)C[C@H](C)[C@H](CN(C)S(=O)(=O)c1ccc(F)cc1)O2	nt	-10	nt	nt	-3	nt
Cn1c(=O)oc2cc(S(=O)(=O)NCCC(=O)NC3CCCc4ccccc43)ccc21 (configuration not stated)	nt	nt	6	1	12	-9
SMILES	Env fusion inh	FN deposit inh	PDI turbidity	ERp5 block	Ecoli rRNA inh	PvdQ acylase
N#CC(c1ccc(Cl)cc1)c1cccc(Cl)n1 (configuration not stated)	-10	2	-7	-7	-20	117*
CC(C)C#Cc1ccc([C@@H]2[C@H](CO)N3CCCCN(S(=O)(=O)Cc4ccccc4)C[C@@H]23)cc1	nt	nt	nt	-3	-42*	nt
O=C(/C=C/c1cccc([N+](=O)[O-])c1)c1ccc([N+](=O)[O-])o1	56*	-11	-2	6	1	-11
CN(C)C(=O)C[C@H]1C[C@@H]2c3cc(NS(=O)(=O)c4ccc(F)cc4)ccc3O[C@@H]2[C@H](CO)O1	13[16.7 µM]	2	nt	nt	3	nt
N=c1c(S(=O)(=O)c2ccccc2)cc2c(=O)n3ccccc3nc2n1Cc1ccco1	nt	nt	10	nt	nt	-15
C[C@@H]1CCCCO[C@H](CN(C)Cc2ccc(C(F)(F)F)cc2)[C@H](C)CN([C@H](C)CO)C(=O)c2cc(NC(=O)CCC(F)(F)F)ccc2O1	8[16.7 µM]	nt	nt	4	-3	nt
CC(C)=CC(=O)OCc1cc([N+](=O)[O-])cc2c1OCOC2	-20	nt	1	5	-16*	-7
COc1ccc2c3c(n(C)c2c1)[C@H](CO)N(CC1CC1)CC31CCN(S(=O)(=O)c2cccs2)CC1	nt	11	nt	nt	-4	nt
COc1ccc2c(c1)CCc1c(C(=O)NCCc3ccc(OC)c(OC)c3)noc1-2	59*	nt	1	nt	nt	-14
CC1CCCC(NC(=O)COC(=O)Cc2ccc(Cl)cc2)C1C (configuration not stated)	nt	-1	-1	0	-11	-4
CCNC(=S)N/N=C/c1cccc(C)c1	-3	-1	-4	-1	-14*	9
COCCCN(C(=O)C1CCCCC1)c1c(N)n(Cc2ccccc2)c(=O)[nH]c1=O	nt	7	-4	nt	8	-8
O=C(Nc1nc2ccccc2[nH]1)c1ccccc1F	75*	nt	0	nt	nt	-12
Nc1n[nH]c(C2CC2)c1N=Nc1ccc(Cl)c(Cl)c1	-22	3	-4	-1	-52*	nt
Oc1c(Br)cc(Br)cc1CNc1cccc2cccnc12	17	0	-2	-2	-22*	-3
COc1ccc(-c2noc(CCCC(=O)N3CCN(c4cc(C)ccc4C)CC3)n2)cc1	nt	-3	-1	7	-1	-7
COc1ccc(NC(=O)c2ccc3[nH]c(C)c(C)c3c2)c(OC)c1	-17	6	-3	3	-15*	-15
